ChEMBL document CHEMBL1158477, “Synthesis, in vivo evaluation, and molecular modeling studies of new pyrazolo[5,1-c][1,2,4]benzotriazine 5-oxide derivatives. Identification of a bifunctional hydrogen bond area related to the inverse agonism” (J Med Chem, 2009)
The source made the active and inactive calls. The calls are words filed in the database; no cut-off is given here.

Tests used:
Mus musculus [1] = experiment: Effect on learning and memory process in CD1 albino mouse assessed as improvement in retention latency at 100 mg/kg, ip after 24 hrs by passive avoidance test; format: functional, organism-based; design: dose 100 mg/kg
Outline: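 Male CD-1 mice treated ip 30 min before training in a step-through passive avoidance box, a lighted compartment joined to a dark one by a guillotine door. Training latency recorded, then retention latency 24 h later. Mean of 15-20 mice per group.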

[2] = Displacement of [3H]flumazenil from GABAA/Benzodiazepine receptor in bovine brain; design: species or system Bos taurus
Outline: (§1)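 Bovine brain membranes; displacement of specific [3H]flumazenil (Ro15-1788) binding. Percent inhibition measured at 10 μM; Ki determined only when inhibition at that concentration exceeded 80%. Ki given as mean ± SEM of five determinations.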

Mus musculus [3] = experiment: Anticonvulsant activity against pentylenetetrazole-induced shock in CD1 albino mouse assessed as shock latency at 30 mg/kg, po preincubated for 30 mins before pentylenetetrazole challenge measured for 30 mins (RVb=253.1 +/- 13 seconds); format: functional; conditions: 30 mg/kg
Mus musculus [4] = experiment: Effect on motor coordination in CD1 albino mouse assessed as number of falls form rotarod at 10 mg/kg, po […] measured for 30 seconds after 30 mins of dosing by rotarod test; format: functional
Outline: (§2)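 Rota-rod in male CD-1 mice with a pretest. Test substance given po in 1% CMC; falls from the rotating rod counted over 30 s, assessed 30 min after treatment.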

Mus musculus [5] = experiment: Effect on explorative capacity in CD1 albino mouse assessed as curiosity-related number of head plugging activity on hole at 30 mg/kg, po after 30 mins by hole-board test; format: functional; conditions: 30 mg/kg
Outline: (§3)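 Hole-board test in male CD-1 mice: animals placed singly on the board and allowed to explore panel and holes. Test run 30 min after po dosing in 1% CMC (10 mL/kg). Hole entries (curiosity) and plane movements (spontaneous motility) counted; 10 mice per group, compared with CMC controls.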

Mus musculus [6] = experiment: Effect on explorative capacity in CD1 albino mouse assessed as curiosity-related number of head plugging activity on hole at 10 mg/kg, po after 30 mins by hole-board test; format: functional; outline: as §3
Mus musculus [7] = experiment: Anticonvulsant activity against pentylenetetrazole-induced convulsions in CD1 albino mouse assessed as convulsion latency at 30 mg/kg, po preincubated for 30 mins before pentylenetetrazole challenge measured for 30 mins (RVb=599 +/- 37.6 seconds); format: functional; conditions: 30 mg/kg
Mus musculus [8] = experiment: Effect on motor coordination in CD1 albino mouse assessed as number of falls form rotarod at 30 mg/kg, po […] measured for 30 seconds after 30 mins of drug infusion by rotarod test; format: functional; conditions: 30 mg/kg; outline: as §2
Mus musculus [9] = experiment: Anticonvulsant activity against pentylenetetrazole-induced shock in CD1 albino mouse assessed as shock latency at 10 mg/kg, po preincubated for 30 mins before pentylenetetrazole challenge measured for 30 mins (RVb=253.1 +/- 13 seconds); format: functional
Mus musculus [10] = experiment: Effect on explorative capacity in CD1 albino mouse assessed as curiosity-related number of head plugging activity on hole at 50 mg/kg, po after 30 mins by hole-board test; format: functional; outline: as §3
Mus musculus [11] = experiment: Effect on explorative capacity in CD1 albino mouse assessed as curiosity-related number of head plugging activity on hole at 100 mg/kg, po after 30 mins by hole-board test; format: functional; outline: as §3
Mus musculus [12] = experiment: Effect on spontaneous motility in CD1 albino mouse assessed as number of movement on plane board at 50 mg/kg, po after 30 mins by hole-board test; format: functional; outline: as §3
Mus musculus [13] = experiment: Effect on spontaneous motility in CD1 albino mouse assessed as number of movement on plane board at 30 mg/kg, po after 30 mins by hole-board test; format: functional; conditions: 30 mg/kg; outline: as §3
Mus musculus [14] = experiment: Effect on spontaneous motility in CD1 albino mouse assessed as number of movement on plane board at 100 mg/kg, po after 30 mins by hole-board test; format: functional; outline: as §3
Mus musculus [15] = experiment: Effect on spontaneous motility in CD1 albino mouse assessed as number of movement on plane board at 10 mg/kg, po after 30 mins by hole-board test; format: functional; outline: as §3
Mus musculus [16] = experiment: Anticonvulsant activity against pentylenetetrazole-induced convulsions in CD1 albino mouse assessed as convulsion latency at 10 mg/kg, po preincubated for 30 mins before pentylenetetrazole challenge measured for 30 mins (RVb=599 +/- 37.6 seconds); format: functional
Mus musculus [17] = experiment: Effect on ethanol-induced sleeping time in CD1 albino mouse assessed as increase in duration of loss of righting reflex at 10 mg/kg, po preincubated 30 mins before ethanol challenge; format: functional, organism-based; design: dose 10 mg/kg
Mus musculus [18] = experiment: Effect on explorative capacity in CD1 albino mouse assessed as curiosity-related number of head plugging activity on hole at 3 mg/kg, po after 30 mins by hole-board test; format: functional; outline: as §3
Mus musculus [19] = experiment: Anxiogenic activity in CD1 albino mouse at 3 mg/kg, po after 30 mins by light/dark box test; format: functional, organism-based; design: dose 3 mg/kg
Outline: (§4)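 Male CD-1 mice (22-24 g) given test substance po in 1% CMC (10 mL/kg), tested 30 min later in a light/dark box. Transfers between compartments and time spent in the illuminated side were measured. Values are mean ± SEM of 15-20 mice; compared with controls.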

Mus musculus [20] = experiment: Effect on ethanol-induced sleeping time in CD1 albino mouse assessed as increase in duration of loss of righting reflex at 3 mg/kg, po preincubated 30 mins before ethanol challenge; format: functional, organism-based; design: dose 3 mg/kg
Mus musculus [21] = experiment: Anticonvulsant activity against pentylenetetrazole-induced shock in CD1 albino mouse assessed as shock latency at 3 mg/kg, po preincubated for 30 mins before pentylenetetrazole challenge measured for 30 mins (RVb=253.1 +/- 13 seconds); format: functional
Mus musculus [22] = experiment: Anxiogenic activity in CD1 albino mouse at 3 mg/kg, po after 30 mins by light/dark box test in presence of flumazenil; format: functional, organism-based; design: dose 3 mg/kg
Outline: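 Light/dark box in male CD-1 mice. Test substance given po in 1% CMC 30 min before the test, with flumazenil 100 mg/kg ip (saline) co-treatment. Transfers between compartments and time in the lit side recorded. Mean ± SEM of 15-20 mice.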

Mus musculus [23] = experiment: Effect on learning and memory process in CD1 albino mouse assessed as improvement in retention latency at 3 mg/kg, po after 24 hrs by passive avoidance test; format: functional, organism-based; design: dose 3 mg/kg
Outline: (§5)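 Step-through passive avoidance in a two-compartment box (lit and dark compartments joined by a guillotine door). Male CD-1 mice dosed po (1% CMC) 30 min before training; retention tested 24 h later. Training and retention latencies recorded; mean ± SEM of 15-20 mice versus controls.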

Mus musculus [24] = experiment: Effect on motor coordination in CD1 albino mouse assessed as number of falls form rotarod at 3 mg/kg, po administered 60 mins before test measured for 30 seconds after 30 mins of drug infusion by rotarod test; format: functional; outline: as §2
Mus musculus [25] = experiment: Anxiogenic activity in CD1 albino mouse at 30 mg/kg, po after 30 mins by light/dark box test; format: functional, organism-based; design: dose 30 mg/kg; outline: as §4
Mus musculus [26] = experiment: Anticonvulsant activity against pentylenetetrazole-induced convulsions in CD1 albino mouse assessed as convulsion latency at 3 mg/kg, po preincubated for 30 mins before pentylenetetrazole challenge measured for 30 mins (RVb=599 +/- 37.6 seconds); format: functional
Mus musculus [27] = experiment: Effect on spontaneous motility in CD1 albino mouse assessed as number of movement on plane board at 3 mg/kg, po after 30 mins by hole-board test; format: functional; outline: as §3
Bos taurus = species on record: Bos taurus; experiment: Displacement of [3H]flumazenil from GABAA/Benzodiazepine receptor in bovine brain at 10 uM; outline: as §1
Mus musculus [28] = experiment: Anxiogenic activity in CD1 albino mouse at 10 mg/kg, po after 30 mins by light/dark box test; format: functional, organism-based; design: dose 10 mg/kg; outline: as §4
Mus musculus [29] = experiment: Anxiogenic activity in CD1 albino mouse at 1 mg/kg, po after 30 mins by light/dark box test; format: functional, organism-based; design: dose 1 mg/kg; outline: as §4
Mus musculus [30] = experiment: Effect on learning and memory process in CD1 albino mouse assessed as improvement in retention latency at 1 mg/kg, po after 24 hrs by passive avoidance test; format: functional, organism-based; design: dose 1 mg/kg; outline: as §5

Structure (SMILES): CCOC(=O)c1ncn2c1CN(C)C(=O)c1cc(F)ccc1-2
- Activity (Mus musculus [1]): Active

Structure (SMILES): CC(Oc1ccc2c(c1)n1ncc(I)c1n[n+]2[O-])c1ccccc1 (stereo in doubt; (+)-16)
- Ki [2]: 605 nM
- Activity (Mus musculus [3]): 345.3 s
- Activity (Mus musculus [4]; 10 mg/kg): 2.5
- Activity (Mus musculus [5]): 31.9
- Activity (Mus musculus [6]; 10 mg/kg): 25.1
- Activity (Mus musculus [7]): 607.7 s
- Activity (Mus musculus [8]): 1.3
- Activity (Mus musculus [9]; 10 mg/kg): 543.7 s
- Activity (Mus musculus [10]): 39.3
- Activity (Mus musculus [11]): 30.4
- Activity (Mus musculus [12]): 62.9
- Activity (Mus musculus [13]): 59.7
- Activity (Mus musculus [14]): 80
- Activity (Mus musculus [15]; 10 mg/kg): 55.5
- Activity (Mus musculus [16]; 10 mg/kg): 733.5 s

Structure (SMILES): [O-][n+]1nc2c(I)cnn2c2cc(Oc3ccccc3)ccc21
- Activity (Mus musculus [17]): Active
- Activity (Mus musculus [18]): 38
- Activity (Mus musculus [19]): Active
- Ki [2]: 8.6 nM
- Activity (Mus musculus [20]): Active
- Activity (Mus musculus [4]): 0.6
- Activity (Mus musculus [21]): 264.7 s
- Activity (Mus musculus [6]): 39.8
- Activity (Mus musculus [22]): inactive
- Activity (Mus musculus [23]): Active
- Activity (Mus musculus [24]): 0.9
- Activity (Mus musculus [25]): Active
- Activity (Mus musculus [26]): 516.1 s
- Activity (Mus musculus [9]): 243.6 s
- Activity (Mus musculus [27]): 73.2
- Activity (Bos taurus): > 80%
- Activity (Mus musculus [28]): Active
- Activity (Mus musculus [15]): 63.8
- Activity (Mus musculus [16]): 345.5 s
- Activity (Mus musculus [29]): Active
- Activity (Mus musculus [30]): Active
